From ChEMBL document CHEMBL3616437, “Thiazole compounds with activity against Cryptococcus gattii and Cryptococcus neoformans in vitro” (Eur J Med Chem, 2015)

Assays:
[1] = tested on: Cryptococcus gattii species complex; experiment: Antifungal activity against Cryptococcus gattii L24/01 assessed as reduction in cell viability at 1.9 uM after 6 to 72 hrs by MTT assay; type: functional, Cryptococcus bacillisporus
[2] = tested on: Cryptococcus gattii species complex; experiment: Antifungal activity against Cryptococcus gattii 547/OTTI-97-PI-10 assessed as reduction in cell viability at 1.9 uM after 6 to 72 hrs by MTT assay; type: functional, Cryptococcus bacillisporus
[3] = tested on: Cryptococcus gattii species complex; experiment: Antifungal activity against Cryptococcus gattii LMM818 assessed as reduction in cell viability at 1.9 uM after 6 to 72 hrs by MTT assay; type: functional, Cryptococcus bacillisporus
Cryptococcus neoformans [4] = experiment: Antifungal activity against Cryptococcus neoformans ATCC 62066 assessed as reduction in cell viability at 0.9 uM after 6 to 72 hrs by MTT assay; type: functional
[5] = tested on: Cryptococcus gattii species complex; experiment: Antifungal activity against Cryptococcus gattii 23/10993 assessed as reduction in cell viability at 1.9 uM after 6 to 72 hrs by MTT assay; type: functional, Cryptococcus bacillisporus
Cryptococcus neoformans [6] = experiment: Antifungal activity against Cryptococcus neoformans 28JF assessed as reduction in cell viability at 0.9 uM after 6 to 72 hrs by MTT assay; type: functional
[7] = tested on: Cryptococcus gattii species complex; experiment: Antifungal activity against Cryptococcus gattii 1913ER assessed as reduction in cell viability at 1.9 uM after 6 to 72 hrs by MTT assay; type: functional, Cryptococcus bacillisporus
[8] = tested on: Cryptococcus bacillisporus; experiment: Antifungal activity against Cryptococcus gattii ATCC 32608 assessed as reduction in cell viability after at 1.9 uM 6 to 72 hrs by MTT assay; type: functional
[9] = tested on: Cryptococcus gattii species complex; experiment: Antifungal activity against Cryptococcus gattii L28/02 assessed as reduction in cell viability at 1.9 uM after 6 to 72 hrs by MTT assay; type: functional, Cryptococcus bacillisporus
[10] = tested on: Cryptococcus gattii species complex; experiment: Antifungal activity against Cryptococcus gattii 196L/03 assessed as reduction in cell viability at 1.9 uM after 6 to 72 hrs by MTT assay; type: functional, Cryptococcus bacillisporus
[11] = tested on: Cryptococcus gattii species complex; experiment: Antifungal activity against Cryptococcus gattii ICB181 assessed as reduction in cell viability at 1.9 uM after 6 to 72 hrs by MTT assay; type: functional, Cryptococcus bacillisporus
Cryptococcus neoformans [12] = experiment: Antifungal activity against Cryptococcus gattii ATCC 24065 assessed as reduction in cell viability at 1.9 uM after 6 to 72 hrs by MTT assay; type: functional, Cryptococcus bacillisporus
[13] = Selectivity index, ratio of IC50 for C57BL/6 mouse peritoneal macrophages to MIC for Cryptococcus gattii ATCC 24065
[14] = tested on: Cryptococcus gattii species complex; experiment: Antifungal activity against Cryptococcus gattii 196L/03 assessed as reduction in cell viability at 26 uM after 6 to 72 hrs by MTT assay; type: functional, Cryptococcus bacillisporus
Outline: (§1)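 Time-kill setup: colonies from two 48 h, 35°C SDA passages were suspended in saline to 70% transmittance at 530 nm. They were then diluted to 1-5 x10^3 cells/mL in RPMI with L-glutamine buffered to pH 7.0 with 0.165 M MOPS. Plates were incubated at 35°C for 0-72 h, then MTT (5.0 mg/mL) was added for 3 h. After isopropanol, absorbance was read at 490 nm. Drug-free controls were included, results were confirmed by SDA colony counts, and assays were run in triplicate.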

Cryptococcus neoformans [15] = experiment: Antifungal activity against Cryptococcus neoformans LMM820 assessed as reduction in cell viability at 26 uM after 6 to 72 hrs by MTT assay; type: functional; outline: as §1
[16] = tested on: Cryptococcus gattii species complex; experiment: Antifungal activity against Cryptococcus gattii L24/01 assessed as reduction in cell viability at 26 uM after 6 to 72 hrs by MTT assay; type: functional, Cryptococcus bacillisporus; outline: as §1
Cryptococcus neoformans [17] = experiment: Antifungal activity against Cryptococcus neoformans WP assessed as reduction in cell viability at 26 uM after 6 to 72 hrs by MTT assay; type: functional; outline: as §1
[18] = tested on: Cryptococcus gattii species complex; experiment: Antifungal activity against Cryptococcus gattii L27/01 assessed as reduction in cell viability at 26 uM after 6 to 72 hrs by MTT assay; type: functional, Cryptococcus bacillisporus; outline: as §1
Cryptococcus neoformans [19] = experiment: Antifungal activity against Cryptococcus neoformans 5396 assessed as reduction in cell viability at 0.12 uM after 6 to 72 hrs by MTT assay; type: functional
[20] = tested on: Cryptococcus gattii species complex; experiment: Antifungal activity against Cryptococcus gattii 547/OTTI-97-PI-10 assessed as reduction in cell viability at 0.12 uM after 6 to 72 hrs by MTT assay; type: functional, Cryptococcus bacillisporus
[21] = tested on: Cryptococcus gattii species complex; experiment: Antifungal activity against Cryptococcus gattii 135L/03 assessed as reduction in cell viability at 0.12 uM after 6 to 72 hrs by MTT assay; type: functional, Cryptococcus bacillisporus
Cryptococcus neoformans [22] = experiment: Antifungal activity against Cryptococcus neoformans CN31 assessed as reduction in cell viability at 0.12 uM after 6 to 72 hrs by MTT assay; type: functional
Cryptococcus neoformans [23] = experiment: Antifungal activity against Cryptococcus neoformans 27JF assessed as reduction in cell viability at 1.9 uM after 6 to 72 hrs by MTT assay; type: functional
Cryptococcus gattii = experiment: Antifungal activity against Cryptococcus gattii ATCC 24065 assessed as reduction in cell viability at 3.9 uM after 6 to 72 hrs by MTT assay
Cryptococcus neoformans [24] = experiment: Antifungal activity against Cryptococcus neoformans 28JF assessed as reduction in cell viability at 3.9 uM after 6 to 72 hrs by MTT assay; type: functional
[25] = tested on: Cryptococcus bacillisporus; experiment: Antifungal activity against Cryptococcus gattii ATCC 32608 assessed as reduction in cell viability at 3.9 uM after 6 to 72 hrs by MTT assay; type: functional
[26] = tested on: Cryptococcus gattii species complex; experiment: Antifungal activity against Cryptococcus gattii 135L/03 assessed as reduction in cell viability at 3.9 uM after 6 to 72 hrs by MTT assay; type: functional, Cryptococcus bacillisporus
[27] = tested on: Cryptococcus gattii species complex; experiment: Antifungal activity against Cryptococcus gattii 196L/03 assessed as reduction in cell viability at 3.9 uM after 6 to 72 hrs by MTT assay; type: functional, Cryptococcus bacillisporus
[28] = tested on: Cryptococcus gattii species complex; experiment: Antifungal activity against Cryptococcus gattii LMM818 assessed as reduction in cell viability at 3.9 uM after 6 to 72 hrs by MTT assay; type: functional, Cryptococcus bacillisporus
Cryptococcus neoformans [29] = experiment: Antifungal activity against Cryptococcus neoformans 27JF assessed as reduction in cell viability at 3.9 uM after 6 to 72 hrs by MTT assay; type: functional
Cryptococcus neoformans [30] = experiment: Antifungal activity against Cryptococcus neoformans VM-MCMMPI assessed as reduction in cell viability at 3.9 uM after 6 to 72 hrs by MTT assay; type: functional
Cryptococcus neoformans [31] = experiment: Antifungal activity against Cryptococcus neoformans CN31 assessed as reduction in cell viability at 3.9 uM after 6 to 72 hrs by MTT assay; type: functional
Cryptococcus neoformans [32] = experiment: Antifungal activity against Cryptococcus neoformans ATCC 24067 assessed as reduction in cell viability at 3.9 uM after 6 to 72 hrs by MTT assay; type: functional
[33] = tested on: Cryptococcus gattii species complex; experiment: Antifungal activity against Cryptococcus gattii L27/01 assessed as reduction in cell viability at 3.9 uM after 6 to 72 hrs by MTT assay; type: functional, Cryptococcus bacillisporus
[34] = tested on: Cryptococcus gattii species complex; experiment: Antifungal activity against Cryptococcus gattii L28/02 assessed as reduction in cell viability at 3.9 uM after 6 to 72 hrs by MTT assay; type: functional, Cryptococcus bacillisporus
[35] = tested on: Cryptococcus gattii species complex; experiment: Antifungal activity against Cryptococcus gattii ICB181 assessed as reduction in cell viability at 3.9 uM after 6 to 72 hrs by MTT assay; type: functional, Cryptococcus bacillisporus
Cryptococcus neoformans [36] = experiment: Antifungal activity against Cryptococcus neoformans LMM820 assessed as reduction in cell viability at 3.9 uM after 6 to 72 hrs by MTT assay; type: functional
Cryptococcus neoformans [37] = experiment: Antifungal activity against Cryptococcus neoformans ATCC 28957 assessed as reduction in cell viability at 3.9 uM after 6 to 72 hrs by MTT assay; type: functional

Structure (SMILES)	Activity [1]	Activity [2]	Activity [3]	Activity [5]	Activity [7]	Activity [8]	Activity [9]	Activity [10]	Activity [11]	Activity (Cryptococcus neoformans [12])	Ratio [13]	Activity (Cryptococcus gattii)	Activity (Cryptococcus neoformans [24])	Activity [25]	Activity [26]	Activity [27]	Activity [28]	Activity (Cryptococcus neoformans [29])	Activity (Cryptococcus neoformans [30])	Activity (Cryptococcus neoformans [31])	also measured
COc1ccc(-c2csc(N/N=C(\C)CCO)n2)cc1	90%	90%	90%	90%	90%	90%	90%	90%	90%	90%											Activity (Cryptococcus neoformans [4]): 90%; Activity (Cryptococcus neoformans [6]): 90%
OC(Cn1cncn1)(Cn1cncn1)c1ccc(F)cc1F [FLUCONAZOLE]											7.87										Activity [14]: 80%; Activity (Cryptococcus neoformans [15]): 80%; Activity [16]: 80%; Activity (Cryptococcus neoformans [17]): 80%; Activity [18]: 80%
C[C@@H]1[C@H](O)[C@@H](C)/C=C/C=C/C=C/C=C/C=C/C=C/C=C/[C@H](O[C@@H]2O[C@H](C)[C@@H](O)[C@H](N)[C@@H]2O)C[C@@H]2O[C@](O)(C[C@@H](O)C[C@@H](O)[C@H](O)CC[C@@H](O)C[C@@H](O)CC(=O)O[C@H]1C)C[C@H](O)[C@H]2C(=O)O [AMPHOTERICIN B]																					Activity (Cryptococcus neoformans [19]): 90%; Activity [20]: 90%; Activity [21]: 90%; Activity (Cryptococcus neoformans [22]): 90%
C(=N\Nc1nc(-c2ccccc2)cs1)/C1CCCCC1	90%	90%	90%	90%	90%	90%	90%	90%	90%	90%											Activity (Cryptococcus neoformans [23]): 90%
COc1ccc(-c2csc(N/N=C/C3CCCCC3)n2)cc1											25.64	80%	80%	80%	80%	80%	80%	80%	80%	80%	Activity (Cryptococcus neoformans [32]): 80%; Activity [33]: 80%; Activity [34]: 80%; Activity [35]: 80%; Activity (Cryptococcus neoformans [36]): 80%; Activity (Cryptococcus neoformans [37]): 80%
c1ccc(-c2csc(NN=C3CCCC3)n2)cc1												80%	80%	80%	80%	80%	80%	80%	80%	80%	Activity (Cryptococcus neoformans [32]): 80%; Activity [33]: 80%; Activity [34]: 80%; Activity [35]: 80%; Activity (Cryptococcus neoformans [36]): 80%; Activity (Cryptococcus neoformans [37]): 80%
